According to ChEMBL document CHEMBL3407388, “Synthesis, anticancer activity and molecular docking studies on a series of heterocyclic trans-cyanocombretastatin analogues as antitubulin agents” (2015):

Key:
Format in all cases: functional
[1] = tested on: KM12; test: Cytotoxicity against human KM12 cells assessed as growth inhibition after 48 hrs by SRB assay; conditions: KM12, 48 h
Outline: (§1)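 NCI 60-cell panel; compounds passing a single-dose screen (10−5 M, 48 h) were tested at five 10-fold dilutions (10−4 to 10−8 M) with 48 h drug exposure. GI50 is the molar concentration giving 50% reduction in net cell growth relative to cell numbers on day 0.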

[2] = Cytotoxicity against human OVCAR5 cells assessed as growth inhibition after 48 hrs by SRB assay; conditions: OVCAR-5, 48 h; outline: as §1
[3] = Cytotoxicity against human HCT116 cells assessed as growth inhibition after 48 hrs by SRB assay; conditions: HCT-116, 48 h; outline: as §1
[4] = tested on: 786-0; test: Cytotoxicity against human 786-0 cells assessed as growth inhibition after 48 hrs by SRB assay; conditions: 786-0, 48 h; outline: as §1
[5] = Cytotoxicity against human OVCAR8 cells assessed as growth inhibition after 48 hrs by SRB assay; conditions: OVCAR-8, 48 h; outline: as §1
[6] = Cytotoxicity against human NCI-ADR-RES cells assessed as growth inhibition after 48 hrs by SRB assay; outline: as §1
[7] = tested on: BT-549; test: Cytotoxicity against human BT549 cells assessed as growth inhibition after 48 hrs by SRB assay; conditions: BT-549, 48 h; outline: as §1
[8] = Cytotoxicity against human OVCAR3 cells assessed as growth inhibition after 48 hrs by SRB assay; conditions: OVCAR-3, 48 h; outline: as §1
[9] = tested on: LOX IMVI; test: Cytotoxicity against human LOXIMVI cells assessed as growth inhibition after 48 hrs by SRB assay; outline: as §1
[10] = tested on: A498; test: Cytotoxicity against human A498 cells assessed as growth inhibition after 48 hrs by SRB assay; conditions: A498, 48 h; outline: as §1
[11] = tested on: MCF7; test: Cytotoxicity against human MCF7 cells assessed as growth inhibition after 48 hrs by SRB assay; conditions: MCF7, 48 h; outline: as §1
[12] = tested on: DU-145; test: Cytotoxicity against human DU145 cells assessed as growth inhibition after 48 hrs by SRB assay; conditions: DU-145, 48 h; outline: as §1
[13] = tested on: TK-10; test: Cytotoxicity against human TK10 cells assessed as growth inhibition after 48 hrs by SRB assay; conditions: TK-10, 48 h
[14] = tested on: K562; test: Cytotoxicity against human K562 cells assessed as growth inhibition after 48 hrs by SRB assay; conditions: K562, 48 h; outline: as §1
[15] = Cytotoxicity against human OVCAR4 cells assessed as growth inhibition after 48 hrs by SRB assay; conditions: OVCAR-4, 48 h; outline: as §1
[16] = tested on: CAKI-1; test: Cytotoxicity against human Caki1 cells assessed as growth inhibition after 48 hrs by SRB assay; conditions: CAKI-1, 48 h; outline: as §1
[17] = tested on: SK-MEL-5; test: Cytotoxicity against human SK-MEL-5 cells assessed as growth inhibition after 48 hrs by SRB assay; conditions: SK-MEL-5, 48 h; outline: as §1
[18] = tested on: M14; test: Cytotoxicity against human M14 cells assessed as growth inhibition after 48 hrs by SRB assay; conditions: M14, 48 h; outline: as §1
[19] = Cytotoxicity against human UACC62 cells assessed as growth inhibition after 48 hrs by SRB assay; conditions: UACC-62, 48 h
[20] = tested on: HCC 2998; test: Cytotoxicity against human HCC2998 cells assessed as growth inhibition after 48 hrs by SRB assay; conditions: HCC 2998, 48 h; outline: as §1
[21] = tested on: SW-620; test: Cytotoxicity against human SW620 cells assessed as growth inhibition after 48 hrs by SRB assay; conditions: SW-620, 48 h
[22] = tested on: SNB-19; test: Cytotoxicity against human SNB19 cells assessed as growth inhibition after 48 hrs by SRB assay; conditions: SNB-19, 48 h; outline: as §1
[23] = tested on: SNB-75; test: Cytotoxicity against human SNB75 cells assessed as growth inhibition after 48 hrs by SRB assay; conditions: SNB-75, 48 h
[24] = tested on: MDA-MB-435; test: Cytotoxicity against human MDA-MB-435 cells assessed as growth inhibition after 48 hrs by SRB assay; conditions: MDA-MB-435, 48 h; outline: as §1
[25] = tested on: MDA-MB-231; test: Cytotoxicity against human MDA-MB-231 cells assessed as growth inhibition after 48 hrs by SRB assay; conditions: MDA-MB-231, 48 h; outline: as §1
[26] = tested on: HT-29; test: Cytotoxicity against human HT-29 cells assessed as growth inhibition after 48 hrs by SRB assay; conditions: HT-29, 48 h; outline: as §1
[27] = tested on: SF-295; test: Cytotoxicity against human SF295 cells assessed as growth inhibition after 48 hrs by SRB assay; conditions: SF-295, 48 h; outline: as §1
[28] = Cytotoxicity against human HCT15 cells assessed as growth inhibition after 48 hrs by SRB assay; conditions: HCT-15, 48 h; outline: as §1
[29] = tested on: MOLT-4; test: Cytotoxicity against human MOLT4 cells assessed as growth inhibition after 48 hrs by SRB assay; conditions: MOLT-4, 48 h; outline: as §1
[30] = Cytotoxicity against human UO31 cells assessed as growth inhibition after 48 hrs by SRB assay; conditions: UO-31, 48 h
[31] = tested on: IGROV-1; test: Cytotoxicity against human IGROV1 cells assessed as growth inhibition after 48 hrs by SRB assay; conditions: IGROV-1, 48 h; outline: as §1
[32] = tested on: RPMI-8226; test: Cytotoxicity against human RPMI8226 cells assessed as growth inhibition after 48 hrs by SRB assay; conditions: RPMI-8226, 48 h; outline: as §1
[33] = tested on: SK-OV-3; test: Cytotoxicity against human SKOV3 cells assessed as growth inhibition after 48 hrs by SRB assay; conditions: SK-OV-3, 48 h; outline: as §1
[34] = tested on: U-251; test: Cytotoxicity against human U251 cells assessed as growth inhibition after 48 hrs by SRB assay; conditions: U-251, 48 h
[35] = tested on: SN12C; test: Cytotoxicity against human SN12C cells assessed as growth inhibition after 48 hrs by SRB assay; outline: as §1
[36] = tested on: NCI-H226; test: Cytotoxicity against human NCI-H226 cells assessed as growth inhibition after 48 hrs by SRB assay; conditions: NCI-H226, 48 h; outline: as §1
[37] = tested on: NCI-H460; test: Cytotoxicity against human NCI-H460 cells assessed as growth inhibition after 48 hrs by SRB assay; conditions: NCI-H460, 48 h; outline: as §1
[38] = tested on: HL-60(TB); test: Cytotoxicity against human HL-60(TB) cells assessed as growth inhibition after 48 hrs by SRB assay; conditions: HL-60, 48 h
Outline: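 NCI 60-cell panel, leukemia subpanel. Five-dose screen at 10-fold dilutions from 10−4 to 10−8 M with 48 h drug exposure. GI50 is the molar concentration giving 50% reduction in net cell growth compared with cell numbers on day 0.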

[39] = Cytotoxicity against human Hs578T cells assessed as growth inhibition after 48 hrs by SRB assay; conditions: Hs-578T; outline: as §1
[40] = tested on: SF-268; test: Cytotoxicity against human SF268 cells assessed as growth inhibition after 48 hrs by SRB assay; conditions: SF-268, 48 h; outline: as §1
[41] = tested on: RXF 393; test: Cytotoxicity against human RXF393 cells assessed as growth inhibition after 48 hrs by SRB assay; conditions: RXF 393, 48 h; outline: as §1
[42] = Cytotoxicity against human PC3 cells assessed as growth inhibition after 48 hrs by SRB assay; conditions: PC-3, 48 h; outline: as §1
[43] = tested on: COLO 205; test: Cytotoxicity against human COLO205 cells assessed as growth inhibition after 48 hrs by SRB assay; conditions: COLO 205, 48 h; outline: as §1

COc1ccc(/C(C#N)=C/c2cc3ccccc3[nH]2)cc1OC
GI50 [1]: 76 nM | GI50 [2]: 471 nM | GI50 [3]: 44 nM | GI50 [4]: 602 nM | GI50 [5]: 326 nM | GI50 [6]: 40 nM | GI50 [7]: 97.8 nM | GI50 [8]: 34 nM | GI50 [9]: 64 nM | GI50 [10]: 40 nM | GI50 [11]: 289 nM | GI50 [12]: 206 nM | GI50 [13]: 5560 nM | GI50 [14]: 39 nM | GI50 [15]: 735 nM | GI50 [16]: 103 nM | GI50 [17]: 142 nM | GI50 [18]: 39 nM | GI50 [19]: 38 nM | GI50 [20]: 366 nM | GI50 [21]: 42 nM | GI50 [22]: 189 nM | GI50 [23]: 36 nM | GI50 [24]: 21 nM | GI50 [25]: 291 nM | GI50 [26]: 48 nM | GI50 [27]: 36 nM | GI50 [28]: 48 nM | GI50 [29]: 84 nM | GI50 [30]: 71 nM | GI50 [31]: 482 nM | GI50 [32]: 151 nM | GI50 [33]: 394 nM | GI50 [34]: 75 nM | GI50 [35]: 779 nM | GI50 [36]: 399 nM | GI50 [37]: 53 nM | GI50 [38]: 34 nM | GI50 [39]: 133 nM | GI50 [40]: 1480 nM | GI50 [41]: 151 nM | GI50 [42]: 62 nM | GI50 [43]: 232 nM

COc1cc(/C(C#N)=C/c2cc3ccccc3n2Cc2ccc(C#N)cc2)cc(OC)c1OC
GI50 [1]: 47 nM | GI50 [2]: 259 nM | GI50 [3]: 47 nM | GI50 [4]: 137 nM | GI50 [5]: 124 nM | GI50 [6]: 73 nM | GI50 [7]: 109 nM | GI50 [8]: 42 nM | GI50 [9]: 90 nM | GI50 [10]: 29 nM | GI50 [11]: 39 nM | GI50 [12]: 207 nM | GI50 [13]: 20100 nM | GI50 [14]: 39 nM | GI50 [15]: 672 nM | GI50 [16]: 35 nM | GI50 [17]: 60 nM | GI50 [18]: 56 nM | GI50 [19]: 58 nM | GI50 [20]: 265 nM | GI50 [21]: 48 nM | GI50 [22]: 85 nM | GI50 [23]: 39 nM | GI50 [24]: 24 nM | GI50 [25]: 294 nM | GI50 [26]: 48 nM | GI50 [27]: 37 nM | GI50 [28]: 89 nM | GI50 [29]: 274 nM | GI50 [30]: 201 nM | GI50 [31]: 183 nM | GI50 [32]: 199 nM | GI50 [33]: 87 nM | GI50 [34]: 44 nM | GI50 [35]: 269 nM | GI50 [36]: 14500 nM | GI50 [37]: 93 nM | GI50 [38]: 31 nM | GI50 [39]: 92 nM | GI50 [40]: 86 nM | GI50 [41]: 55 nM | GI50 [42]: 105 nM | GI50 [43]: 97 nM

COc1cc(/C(C#N)=C/c2c[nH]c3ccccc23)cc(OC)c1OC
GI50 [1]: 43 nM | GI50 [2]: 10600 nM | GI50 [3]: 48 nM | GI50 [4]: 90 nM | GI50 [5]: 121 nM | GI50 [6]: 39 nM | GI50 [7]: 1940 nM | GI50 [8]: 33 nM | GI50 [9]: 75 nM | GI50 [10]: 35 nM | GI50 [11]: 34 nM | GI50 [12]: 132 nM | GI50 [13]: 11100 nM | GI50 [14]: 40 nM | GI50 [15]: 338 nM | GI50 [16]: 58 nM | GI50 [17]: 42 nM | GI50 [18]: 53 nM | GI50 [19]: 48 nM | GI50 [20]: 107 nM | GI50 [21]: 47 nM | GI50 [22]: 76 nM | GI50 [23]: 42 nM | GI50 [24]: 24 nM | GI50 [25]: 245 nM | GI50 [26]: 38 nM | GI50 [27]: 42 nM | GI50 [28]: 51 nM | GI50 [29]: 131 nM | GI50 [30]: 1410 nM | GI50 [31]: 417 nM | GI50 [32]: 231 nM | GI50 [33]: 51 nM | GI50 [34]: 50 nM | GI50 [35]: 699 nM | GI50 [36]: 194 nM | GI50 [37]: 41 nM | GI50 [38]: 48 nM | GI50 [39]: 131 nM | GI50 [40]: 2540 nM | GI50 [41]: 36 nM | GI50 [42]: 54 nM | GI50 [43]: 474 nM
